viability, differential viability (reversal) and inhibition data for 18 compounds are collected here from PubChem BioAssay.

Calls of active or inactive are those of the source.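 Rule for the calls, unless noted: active = viability at or under a set limit in both replicates, limit being median viability minus 3 SD (cut at about 48% in these data, passing the limit was not always enough); inconclusive = at or under the limit in just one replicate; inactive = at or above the limit in both replicates.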

The nature of assay [1]: reduced viability of SK-BR-3 breast cancer cells – cell-based, 24 h, human, pilot screen (AID 572;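 active = viability at or below 10% of carrier control in both of two separate runs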;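 note: compound exposure lasted between 18 and 24 h rather than exactly 24 h; 100% = carrier-treated control wells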). The conditions noted are these: SK-BR-3 viability, CellTiter-Glo luminescence, at 10 µM, stronger effect = lower value. (In general: In ATP-based viability assays light output follows the ATP content of the culture.)
Assay [2] in a line: HUVEC growth inhibition – cell-based, human, primary screen (AID 575;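 active = viability at or below 30% in both replicate assays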;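 note: 100% = median of untreated cell wells with 0.1% DMSO on each plate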). The conditions noted are these: HUVEC proliferation, CellTiter-Glo luminescence, 72 h; at 10 µM; stronger effect = lower value. The essentials: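 Assay system: primary human umbilical vein endothelial cells / Buffer or medium: endothelial basal medium with 2% FBS plus growth supplements / Compound dosing: one dose, 10 µM final, 0.1% DMSO / Timing: 72 h treatment at 37 °C / Signal: CTG luminescence / Benchmarks: 32 DMSO-only cell-control wells (high), 32 MePR drug-control wells (low) per plate / Plate: collagen-coated 384-well format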

Assay [3] is described as follows: H69AR cell proliferation blockers – human, duplicate replicates, primary screen (AID 580).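 Note: 100% = mean luminescence of untreated wells and 0% = no signal.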 The conditions noted are these: H69AR lung tumor cells viability, ATP luminescence, 72 h; at 10 µM; stronger effect = lower value.
A short description of assay [4]: MRP1 drug-resistance reversers in H69AR cells – cell-based, doxorubicin co-treatment, pilot screen (AID 601;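 active = viability loss from added drug above about 55%, and viability with drug at most 40%, in both replicates, limit read from the data, passing the limit was not always enough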). The conditions noted are these: CellTiter-Glo, 72 h, at 10 µM; for differential viability (reversal): stronger effect = higher value.
Assay [5] can be described thus: yeast transport mutant growth inhibition pilot in 384-well plates, post-Golgi transport modulator project (AID 636; in the data active = inhibition above about 31%). The conditions noted are these: absorbance 615 nm, about 18 h, stronger effect = higher value.
Assay [6] can be described thus: growth suppression of yeast trafficking mutant, preliminary HTS, modulators of trafficking downstream of Golgi apparatus project, 1536-format plate, OD 615 nm (AID 637; in the data active = inhibition above about 30%). The conditions noted are these: yeast transport mutant growth, absorbance 615 nm, 18 h; stronger effect = higher value.
[7] abbreviates: H69AR cells + 2 uM doxorubicin, measured here: viability with 2 uM doxorubicin, stronger effect = lower value.
Where [8] appears, read: H69AR cells, compound alone cytotoxicity.

In general, viability refers to a read-out of living cells in per cent, often relative to untreated cells. The inhibition is the relative decrease from the control value, in per cent. With `O=C(NCc1ccco1)c1cccc(S(=O)(=O)N2CCCCC2)c1`, the viability in assay [1] was 110% (inactive); in assay [2], 99.3% (inactive); in assay [3] it was 90.9% (inactive); in assay [4] (setting [7]), 96%; in assay [4] (setting [8]), 90.9%. Further, the differential viability (reversal) in assay [4] (H69AR cells + 2 uM doxorubicin) was -5.04% (inactive). Moreover, the inhibition in assay [5] was 4.66% (inactive); in assay [6], 8.73% (inactive).
As to `CCOc1ccc(C2C(C#N)=C(N)Oc3cc(C)n(Cc4ccco4)c(=O)c32)cc1OC` (centres undefined), the viability is 99% (inactive) in assay [1]; 84.2% (inactive) in assay [2]; 76.7% (inactive) in assay [3]; 81.9% in assay [4] (setting [7]); 76.7% in assay [4] (setting [8]). Besides, the differential viability (reversal) in assay [4] (H69AR cells + 2 uM doxorubicin) was -5.13% (inactive). Moreover, the inhibition in assay [5] was -0.41% (inactive); in assay [6], -8.23% (inactive).
Take `COC(=O)c1sccc1NC(=O)c1ccco1`: the viability in assay [1] was 109% (inactive); in assay [2], 92.3% (inactive); in assay [3], 96.3% (inactive); in assay [4] (setting [7]), 102%; in assay [4] (setting [8]), 96.3%. For the same compound, the differential viability (reversal) in assay [4] (H69AR cells + 2 uM doxorubicin) was -5.95% (inactive). For the same compound, the inhibition in assay [5] was -6.71% (inactive); in assay [6], 7.27% (inactive).
With `CC(=O)c1ccc(-n2nnnc2SCC(=O)N2CCc3ccccc3C2)cc1`, the viability in assay [1] was 94% (inactive); in assay [2], 106% (inactive); in assay [3], 88.9% (inactive); in assay [4] (setting [7]), 101%; in assay [4] (setting [8]), 88.9%. In assay [4] (H69AR cells + 2 uM doxorubicin), the differential viability (reversal) was -12.1% (inactive). For the same compound, the inhibition in assay [5] was -6.3% (inactive); in assay [6], -14.7% (inactive).
Turning to `CCOc1cccc2cc(C(=O)N3CCN(C/C=C/c4ccccc4)CC3)c(=O)oc12`, the viability in assay [1] is 89% (inactive); in assay [2] it was 106% (inactive); in assay [3] it was 91.4% (inactive); in assay [4] (setting [7]), 68.6%; in assay [4] (setting [8]), 91.4%. Besides, the differential viability (reversal) in assay [4] (H69AR cells + 2 uM doxorubicin) was 22.8% (inactive). The inhibition in assay [5] was -5.68% (inactive); in assay [6], -4.73% (inactive).
For `CC(OC(=O)CNC(=O)C12CC3CC(CC(C3)C1)C2)C(=O)Nc1ccc(N2CCOCC2)cc1` (centres undefined), the viability in assay [1] is 121% (inactive); in assay [2], 101% (inactive); in assay [3], 97.2% (inactive); in assay [4] (setting [7]) it was 94.8%; in assay [4] (setting [8]), 97.2%. For the same compound, the differential viability (reversal) in assay [4] (H69AR cells + 2 uM doxorubicin) is 2.31% (inactive). For the same compound, the inhibition in assay [5] is -0.68% (inactive); in assay [6], -2.55% (inactive).
In the case of `CCCCC[C@H](O)/C=C/C1=C(CCCCCCC(=O)O)C(=O)CC1`, the viability in assay [1] was 109% (inactive); in assay [2], 75.2% (inactive); in assay [3] it was 92.5% (inactive); in assay [4] (setting [7]), 102%; in assay [4] (setting [8]), 92.5%. Further, the differential viability (reversal) in assay [4] (H69AR cells + 2 uM doxorubicin) is -9.49% (inactive). Besides, the inhibition is -0.26% (inactive) in assay [5] and -1.17% (inactive) in assay [6].
On to `O=C(CN1CCSCC1)N1CCc2[nH]c3ccc(Br)cc3c2C1`, for which the viability in assay [1] was 84% (inactive); in assay [2], 69.7% (inactive); in assay [3] it was 88.6% (inactive); in assay [4] (setting [7]) it was 81.5%; in assay [4] (setting [8]) it was 88.6%. For the same compound, the differential viability (reversal) in assay [4] (H69AR cells + 2 uM doxorubicin) is 7.04% (inactive). The inhibition in assay [5] is -4.93% (inactive); in assay [6], 2.18% (inactive).
With `CCCCc1ccc(NC(=O)N[C@H](C(=O)O)C(C)C)cc1`, the viability in assay [1] was 119% (inactive); in assay [2], 82.6% (inactive); in assay [3] it was 95% (inactive); in assay [4] (setting [7]) it was 95.2%; in assay [4] (setting [8]) it was 95%. Further, in assay [4] (H69AR cells + 2 uM doxorubicin), the differential viability (reversal) is -0.205% (inactive). In addition, the values for the inhibition in assay [5] and in assay [6] were -2.05% (inactive) and -5.32% (inactive), respectively.
For `CCN(CC)C(c1ccc(C)cc1)c1nnnn1C1CCCCC1` (centres undefined), the viability in assay [1] is 64% (inactive); in assay [2] it was 102% (inactive); in assay [3] it was 75.5% (inactive); in assay [4] (setting [7]), 68.5%; in assay [4] (setting [8]) it was 75.5%. Also, the differential viability (reversal) in assay [4] (H69AR cells + 2 uM doxorubicin) is 7% (inactive). Besides, the inhibition in assay [5] was -6.13% (inactive); in assay [6] it was -4.73% (inactive).
On to `Cc1ccc(-c2nnc(-c3cccc(Br)c3)o2)cc1`, for which the viability in assay [1] is 106% (inactive); in assay [2] it was 99.7% (inactive); in assay [3], 89.6% (inactive); in assay [4] (setting [7]) it was 92.7%; in assay [4] (setting [8]), 89.6%. In addition, in assay [4] (H69AR cells + 2 uM doxorubicin), the differential viability (reversal) is -3% (inactive). Besides, the inhibition is -6.76% (inactive) in assay [5] and 4% (inactive) in assay [6].
As for `CCOC(=O)c1cnc2c(OC)cccc2c1N1CCN(c2ccc(OC)cc2)CC1`, the viability is 124% (inactive) in assay [1]; 66.1% (inactive) in assay [2]; 79.6% (inactive) in assay [3]; 58.7% in assay [4] (setting [7]); 79.6% in assay [4] (setting [8]). Moreover, the differential viability (reversal) in assay [4] (H69AR cells + 2 uM doxorubicin) was 20.9% (inactive). Besides, the inhibition in assay [5] was -3.38% (inactive); in assay [6], 0.63% (inactive).
Consider `CCN(CC)C(=O)C1=C(C)Nc2nnnn2C1c1cccnc1` (centres undefined), for which the viability in assay [1] was 94% (inactive); in assay [2], 109% (inactive); in assay [3], 93.8% (inactive); in assay [4] (setting [7]), 89.3%; in assay [4] (setting [8]), 93.8%. The differential viability (reversal) in assay [4] (H69AR cells + 2 uM doxorubicin) was 4.5% (inactive). Also, the inhibition was 0.52% (inactive) in assay [5] and 3.11% (inactive) in assay [6].
Take `O=C(Nc1cccc(OCC(=O)N2CCOCC2)c1)C1CCCCC1`: the viability was 109% (inactive) in assay [1]; 90% (inactive) in assay [2]; 112% (inactive) in assay [3]; 112% in assay [4] (setting [7]); 112% in assay [4] (setting [8]). Also, in assay [4] (H69AR cells + 2 uM doxorubicin), the differential viability (reversal) was -0.43% (inactive). Moreover, the inhibition in assay [5] was -4.66% (inactive); in assay [6] it was 0% (inactive).
In the case of `CCOC(=O)C1CCN(C(C)=C2C(=O)c3ccccc3C2=O)CC1`, the viability in assay [1] is 98% (inactive); in assay [2], 110% (inactive); in assay [3], 105% (inactive); in assay [4] (setting [7]), 94.6%; in assay [4] (setting [8]) it was 105%. The differential viability (reversal) in assay [4] (H69AR cells + 2 uM doxorubicin) was 10.4% (inactive). Moreover, the values for the inhibition in assay [5] and in assay [6] were -4.66% (inactive) and 7.26% (inactive), respectively.
As for `CS(=O)(=O)N1CCCC(C(=O)N2CCOCC2)C1` (centres undefined), the viability in assay [1] was 97% (inactive); in assay [2], 108% (inactive); in assay [3], 98.3% (inactive); in assay [4] (setting [7]) it was 94.2%; in assay [4] (setting [8]), 98.3%. Besides, in assay [4] (H69AR cells + 2 uM doxorubicin), the differential viability (reversal) was 4.13% (inactive). Further, the inhibition in assay [5] was -2.6% (inactive); in assay [6], -1.15% (inactive).
Consider `CC(C)OC(=O)c1cc(NC(=O)C2C3CCC(O3)C2C(=O)O)cc(C(=O)OC(C)C)c1` (centres undefined), for which the viability in assay [1] is 106% (inactive); in assay [2] it was 88.1% (inactive); in assay [3] it was 92.9% (inactive); in assay [4] (setting [7]) it was 89.9%; in assay [4] (setting [8]), 92.9%. Besides, the differential viability (reversal) in assay [4] (H69AR cells + 2 uM doxorubicin) is 3.01% (inactive). Besides, the inhibition is -7.81% (inactive) in assay [5] and -1.09% (inactive) in assay [6].
`CN1[C@@H](CC(=O)c2ccccc2)CCC[C@H]1C[C@H](O)c1ccccc1`: the viability is 63% (inactive) in assay [1]; 81.4% (inactive) in assay [2]; 84.1% (inactive) in assay [3]; 88.7% in assay [4] (setting [7]); 84.1% in assay [4] (setting [8]). In addition, in assay [4] (H69AR cells + 2 uM doxorubicin), the differential viability (reversal) is -4.62% (inactive). The inhibition in assay [5] is 1.95% (inactive); in assay [6] it was 0.67% (inactive).
